Data taken from ChEMBL document CHEMBL4732226, “Discovery of a potent G-protein-coupled receptor 119 agonist for the treatment of type 2 diabetes” (Bioorg Med Chem, 2021).

What was measured:
[1] = Toxicity in female Wistar rat assessed as ratio of uterus to body weight at 200 mg/kg, po after 28 days (reference value: 0.335 +/- 0.108); type: organism-based; details: in vivo, 672 h, time 28 day
[2] = Toxicity in female Wistar rat assessed as ALP level at 200 mg/kg, po after 28 days (reference value: 100.14 +/- 21.98 U/L); type: organism-based; details: in vivo, 672 h, time 28 day
[3] = Toxicity in male Wistar rat assessed as glucose level at 200 mg/kg, po after 28 days (reference value: 89.02 +/- 13.41 mg/dl); type: organism-based; details: in vivo, 672 h, time 28 day
[4] = AUC(0 to infinity) in Wistar rat at 10 mg/kg, po up to 24 hrs; type: ADME, organism-based; design: route oral, dose 10 mg/kg, time <=24; details: in vivo
Outline: (§1)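 Single oral dose at 10 mg/kg given to male Wistar rats and to Beagle dogs; bioavailability also determined in both species.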

[5] = Toxicity in male Wistar rat assessed as globulin level at 100 mg/kg, po after 28 days (reference value: 2.62 +/- 0.12 g/dl); type: organism-based; details: in vivo, 672 h, time 28 day
[6] = Toxicity in female Wistar rat assessed as ratio of heart to body weight at 200 mg/kg, po after 28 days (reference value: 0.38 +/- 0.037); type: organism-based; details: in vivo, 672 h, time 28 day
[7] = Toxicity in female Wistar rat assessed as change in survival at 100 to 400 mg/kg, po after 28 days; type: organism-based; details: in vivo, 672 h, dose 100-400 mg/kg, time 28 day
Outline: (§2)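 Repeated-dose oral toxicity by gavage in Wistar rats, 10 males and 10 females per group, given 100, 200 or 400 mg/kg once daily for 28 days. Endpoints were clinical signs, mortality, neurobehaviour, food intake, ophthalmic examination and body weight. Animals were sacrificed on day 29 for blood biochemistry, organ-to-body weight ratios and histopathology.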

[8] = Toxicity in male Wistar rat assessed as ratio of adrenals to body weight at 200 mg/kg, po after 28 days (reference value: 0.020 +/- 0.003); type: organism-based; details: in vivo, 672 h, time 28 day
[9] = Elimination rate constant in Beagle dog at 10 mg/kg, po up to 24 hrs; type: ADME, organism-based, Canis lupus familiaris; details: in vivo; outline: as §1
[10] = Toxicity in female Wistar rat assessed as ratio of adrenals to body weight at 200 mg/kg, po after 28 days (reference value: 0.045 +/- 0.007); type: organism-based; details: in vivo, 672 h, time 28 day
[11] = Toxicity in female Wistar rat assessed as mortality up to 400 mg/kg, po after 28 days; type: organism-based; details: in vivo, 672 h, time 28 day; outline: as §2
[12] = Cmax in Wistar rat at 10 mg/kg, po up to 24 hrs; type: ADME, organism-based; design: route oral, dose 10 mg/kg, time <=24; details: in vivo; outline: as §1
[13] = Toxicity in female Wistar rat assessed as ratio of thymus to body weight at 200 mg/kg, po after 28 days (reference value: 0.260 +/- 0.025); type: organism-based; details: in vivo, 672 h, time 28 day
[14] = Toxicity in female Wistar rat assessed as creatinine level at 400 mg/kg, po after 28 days (reference value: 0.6 +/- 0.04 mg/dl); type: organism-based; details: in vivo, 672 h, time 28 day
Mus musculus = assay: Antidiabetic activity in glucose-stimulated […] mouse assessed as reduction in blood glucose level at 50 mg/kg, po pretreated for 30 mins followed by glucose-stimulation and measured up to 120 mins by OGTT method relative to control; type: functional; design: scale not given: the % may be the effect or the level left; details: 0.5 h
Outline: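 C57 mice aged 6–8 weeks were grouped by non-fasting glucose and fasted overnight. Single oral dose of 50 mg/kg; 30 min later basal bleed and oral glucose 3 g/kg. Serum glucose taken at 20, 40, 60 and 120 min. Change in glucose AUC calculated.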

[15] = AUC(0 to t) in Beagle dog at 10 mg/kg, po up to 24 hrs; type: ADME, organism-based, Canis lupus familiaris; design: route oral, dose 10 mg/kg, time <=24; details: in vivo; outline: as §1
[16] = Toxicity in female Wistar rat assessed as ratio of liver to body weight at 400 mg/kg, po after 28 days (reference value: 3.219 +/- 0.221); type: organism-based; details: in vivo, 672 h, time 28 day
[17] = Toxicity in female Wistar rat assessed as AST level at 200 mg/kg, po after 28 days (reference value: 128.84 +/- 21.42 U/L); type: organism-based; details: in vivo, 672 h, time 28 day
[18] = Toxicity in male Wistar rat assessed as ALT level at 100 mg/kg, po after 28 days (reference value: 30.47 +/- 2.63 U/L); type: organism-based; details: in vivo, 672 h, time 28 day
[19] = Toxicity in male Wistar rat assessed as ALP level at 400 mg/kg, po after 28 days (reference value: 174.77 +/- 25.42 U/L); type: organism-based; details: in vivo, 672 h, time 28 day
[20] = Toxicity in female Wistar rat assessed as ratio of kidney to body weight at 200 mg/kg, po after 28 days (reference value: 0.801 +/- 0.071); type: organism-based; details: in vivo, 672 h, time 28 day
[21] = Toxicity in female Wistar rat assessed as ratio of adrenals to body weight at 400 mg/kg, po after 28 days (reference value: 0.045 +/- 0.007); type: organism-based; details: in vivo, 672 h, time 28 day
[22] = Toxicity in male Wistar rat assessed as globulin level at 200 mg/kg, po after 28 days (reference value: 2.62 +/- 0.12 g/dl); type: organism-based; details: in vivo, 672 h, time 28 day
[23] = Toxicity in male Wistar rat assessed as creatinine level at 400 mg/kg, po after 28 days (reference value: 0.61 +/- 0.04 mg/dl); type: organism-based; details: in vivo, 672 h, time 28 day
[24] = Toxicity in male Wistar rat assessed as glucose level at 400 mg/kg, po after 28 days (reference value: 89.02 +/- 13.41 mg/dl); type: organism-based; details: in vivo, 672 h, time 28 day
[25] = Toxicity in male Wistar rat assessed as AST level at 100 mg/kg, po after 28 days (reference value: 119.4 +/- 9.3 U/L); type: organism-based; details: in vivo, 672 h, time 28 day
[26] = Toxicity in female po dosed Wistar rat after 28 days; type: organism-based; details: in vivo, time 28 day
Outline: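 Repeated-dose oral gavage study in Wistar rats, 10 per sex per group, at 100, 200 and 400 mg/kg once daily for 28 days. Clinical signs, mortality, neurobehaviour, food intake, body weight and ophthalmic examination were monitored, followed by blood biochemistry, organ weights and histopathology on day 29.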

[27] = Toxicity in female Wistar rat assessed as AST level at 100 mg/kg, po after 28 days (reference value: 128.84 +/- 21.42 U/L); type: organism-based; details: in vivo, 672 h, time 28 day
[28] = Toxicity in male Wistar rat assessed as ratio of thymus to body weight at 200 mg/kg, po after 28 days (reference value: 0.148 +/- 0.023); type: organism-based; details: in vivo, 672 h, time 28 day
[29] = Half life in Sprague-Dawley rat at 25 mg/kg, po up to 24 hrs; type: ADME, organism-based; details: in vivo
Outline: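 Male SD rats fasted overnight, water ad libitum, fed 4 h after dosing. Single oral gavage of 25 mg/kg as a homogeneous suspension in 0.5% Tween 80 in 0.5% Na-CMC. Blood drawn into Na-heparin tubes at 0.25, 0.5, 1, 2, 4, 6, 8 and 24 h; plasma stored at -70°C. Parameters by non-compartmental analysis, with C0 taken as zero and BLQ samples set to zero.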

[30] = Toxicity in male Wistar rat assessed as ratio of brain to body weight at 100 mg/kg, po after 28 days (reference value: 0.766 +/- 0.038); type: organism-based; details: in vivo, 672 h, time 28 day
[31] = Toxicity in male Wistar rat assessed as ratio of testes to body weight at 200 mg/kg, po after 28 days (reference value: 1.248 +/- 0.073); type: organism-based; details: in vivo, 672 h, time 28 day

Compound: Cc1c(Oc2cccc(/C=C3\SC(=O)NC3=O)c2)ncnc1OC1CCN(C(=O)OC(C)(C)C)CC1
- Ratio [1]: 0.33
- Activity [2]: 91.73 U/L
- Activity [3]: 75.19 mg/dL
- AUC(0-inf) [4]: 1900 ng·h/mL
- Activity [5]: 2.5 g/dL
- Ratio [6]: 0.394
- Activity [7]: Non-Toxic
- Ratio [8]: 0.023
- k el at 24 h [9]: 1.11e-05 s⁻¹
- Ratio [10]: 0.044
- Activity [11]: Non-Toxic
- Cmax [12]: 256 ng/mL
- Ratio [13]: 0.257
- Activity [14]: 0.6 mg/dL
- Activity (Mus musculus): 32.4%
- AUC(0-t) at 24 h [15]: 14900 ng·h/mL
- Ratio [16]: 3.172
- Activity [17]: 128.19 U/L
- Activity [18]: 28.9 U/L
- Activity [19]: 177.44 U/L
- Ratio [20]: 0.84
- Ratio [21]: 0.042
- Activity [22]: 2.64 g/dL
- Activity [23]: 0.57 mg/dL
- Activity [24]: 82.17 mg/dL
- Activity [25]: 114.13 U/L
- NOAEL at 672 h [26]: > 400 mg/kg
- Activity [27]: 120.42 U/L
- Ratio [28]: 0.175
- half-life [29]: 3.09 h
- Ratio [30]: 0.83
- Ratio [31]: 1.289
